FLuc inh counter – firefly luciferase enzyme inhibitors, primary screen, artefact control for luciferase-based inhibitor screens, biochemical, luminescence, ATPLite. Luciferin 4-monooxygenase (Photinus pyralis), P08659. 10 min. inhibition, % at 10 µM. 200,000 tested, 1.5% active;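 active = inhibition above about 50% when tested at 10 µM, limit read from the data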
Target sequence (P08659 whole entry, looked up): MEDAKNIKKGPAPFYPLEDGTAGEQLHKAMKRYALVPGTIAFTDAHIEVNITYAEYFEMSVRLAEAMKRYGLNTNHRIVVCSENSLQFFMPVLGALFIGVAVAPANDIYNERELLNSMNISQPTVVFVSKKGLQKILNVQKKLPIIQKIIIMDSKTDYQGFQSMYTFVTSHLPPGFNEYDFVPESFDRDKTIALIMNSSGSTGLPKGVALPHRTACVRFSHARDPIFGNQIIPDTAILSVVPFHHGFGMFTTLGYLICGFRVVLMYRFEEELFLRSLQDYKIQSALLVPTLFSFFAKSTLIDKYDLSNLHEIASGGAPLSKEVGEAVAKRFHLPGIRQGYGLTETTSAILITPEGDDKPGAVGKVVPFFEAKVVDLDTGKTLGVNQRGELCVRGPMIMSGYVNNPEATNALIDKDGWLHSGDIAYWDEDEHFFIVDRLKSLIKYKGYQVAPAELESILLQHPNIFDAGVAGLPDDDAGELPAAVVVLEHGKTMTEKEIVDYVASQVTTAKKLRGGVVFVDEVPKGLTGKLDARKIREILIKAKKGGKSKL
FLuc stim CS – FLuc activators, initial screening, artefact control for FLuc-dependent activation tests, biochemical, ATPlite luminescence; activation factor at 10 µM; ATPlite luciferase biochemical, 10 min; 0 = ATP-free wells, 1 = DMSO control; 200,000 tested, under 10 active; Luciferin 4-monooxygenase (Photinus pyralis), P08659;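 active = luciferase activation factor, scaled between plate controls, of at least 2 with compound at 10 µM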
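assay system = Luciferase/luciferin detection reagent, cell-free biochemical luciferase assay | also added = ATP substrate | times = 10 min post-reagent at room temperature | measured by = luminescence from luciferase reaction | measure = luciferase activation, seen as luminescence increase over controls | benchmarks = low control with PBS replacing ATP, high control enzyme plus ATP without compound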
Platelet DG rel – inhibitors of platelet dense granule secretion, primary screen, cell-based, MLPCN, human platelets | human platelet-rich plasma, SFLLRN dense granule ATP release, luminescence | inhibition, %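 (compounds screened at 7.5 µM in platelet-rich plasma)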 | 300,000 tested, 0.22% active | AID 1663, 2009;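 active = mean replicate score, as percent of positive control, at or above 50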
TRAIL sens C8 – viability loss with TRAIL in NB7+C8 cells, primary screen, TRAIL sensitizer project, cell-based, ATPlite luminescence; inhibition (viability loss, TRAIL sensitization), % at 10 µM; 360,000 tested, 1% active; AID 624354, 2012;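 active = compounds causing at least 50% loss of cell viability in the single-dose screen, relative to plate controls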
PPC-1+TRAIL kill – compounds killing PPC-1 cancer cells with TRAIL present, primary screen, TRAIL potentiator project, ATPLite luminescence, uHTS | PPC-1 cells + TRAIL, ATPLite viability luminescence | cell killing (% activity), % at 4 µM or 5 µM | 220,000 tested, 0.41% active | AID 1443, 2008;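 active = cell killing above 50% in the first pass at 4 µM, then a duplicate retest at 5 µM averaging 50% or more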;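 note: plate controls were cells with TRAIL plus DMSO for no effect and medium-only wells lacking cells for full effect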
The depositor's hits bear a star; . = no result given. The list is not random: actives were taken first. Their share in the collection is about 1.6%.

SMILES	FLuc inh counter	FLuc stim CS	Platelet DG rel	TRAIL sens C8	PPC-1+TRAIL kill
CCOc1ccc(-c2cc(C(=O)N3CCCC3)c3ccccc3n2)cc1	.	.	12.1	64.3*	.
Cc1ccc(S(=O)(=O)NC2=C(N3CCN(Cc4ccccc4)CC3)C(=O)c3ccccc3C2=O)cc1	-4.8	1	-3.6	9.7	23.6
CCOC(=O)[C@]12CCCC=C1N(Cc1ccccc1)C(=O)[C@H](CC(=O)N1CCC(c3ccccc3)CC1)C2	.	.	.	6.1	.
COc1cc(OC)c(NC2=CC(=O)C(=O)c3ccccc32)cc1Cl	.	.	-0.2	95.5*	.
C/C(=N\NC(=O)c1ccc(F)cc1)c1cccc(NC(=O)c2ccco2)c1	50.4*	0.5	3.7	24.6	17.5
COc1ccc(C(=O)Nc2cc(OC)nc(OC)n2)cc1	76.2*	0.2	55.5*	44.7	39.7
Cc1cccc(NC(=O)COc2cccc3c2CCNC3=O)c1	.	.	.	-0.5	.
COc1cccc(/C=C/C(=O)c2ccc3c(c2)OCCO3)c1OC	.	.	-1.7	71.2*	.
CCCCN1CC(COCc2ccccc2)Oc2cccc(OCc3ccc(OC)cc3)c2S1(=O)=O (stereo not drawn)	.	.	.	0.9	.
C/C(=N\NC(=O)c1ccc(F)cc1)c1cccc(NC(=O)c2cccc(F)c2)c1	.	.	-6.2	5.5	.
O=C(CCN1C(=O)NC2(CCCC2)C1=O)Nc1ccc(-c2nc3ccccc3s2)cc1	.	.	.	56.1*	.
COc1cc(NC(=O)c2ccc(-c3cnn(C)c3)c3ccoc23)cc(OC)c1OC	.	.	.	19.6	.
O=C(/C=C\Nc1ccc2c(c1)OCO2)c1ccc(Cl)s1	87.1*	0.1	1.5	72.8*	37.0
C/C(=N\NC(=O)c1ccccn1)C12CC3CC(CC(C3)C1)C2	14.3	0.9	-27.5	13.7	6.6
O=C1/C(=C\c2cccnc2)Sc2ccccc21	60.5*	0.4	19.1	-12.4	24.4
NC(=O)c1ccccc1NC(=O)Nc1cccc(Cl)c1	16.4	0.8	10.2	-23.2	10.5
O=C(Nc1ccccn1)c1ccc2c(=O)n3c(nc2c1)CCCCC3	.	.	.	60.3*	.
CCc1ccc(C(=O)CN2CCSC2=N)cc1	63.2*	0.4	7.6	49.0	39.3
NS(=O)(=O)c1ccc(NC2=CC(=O)C(=O)c3ccccc32)cc1	.	.	-1.6	63.9*	.
COc1ccc(S(=O)(=O)N(C)CC(=O)Nc2ccc(C(N)=O)cc2)cc1OC	-4.9	1	-8.1	-11.0	24.9
COc1cc(Cc2nc3ccccc3n2C(C)c2nc3ccccc3[nH]2)cc(OC)c1 (stereo not drawn)	.	.	.	-20.0	.
Nc1sc(-c2ccccc2)cc1C(=O)N1CCNCC1	.	.	.	-4.1	.
Cc1ccc(NC2=C(Cl)C(=O)c3ccccc3C2=O)cc1	5.4	0.9	1.5	48.3	22.0
COc1ccccc1C(=O)Nc1nc2ccccc2[nH]1	.	.	57.2*	96.0*	.
Cc1ccc(/C=C/C2=NN(C)C(=O)CC2)cc1	77.8*	0.2	21.3	53.2*	38.7
SMILES	FLuc inh counter	FLuc stim CS	Platelet DG rel	TRAIL sens C8	PPC-1+TRAIL kill
Cc1ccc(NC(=C(C#N)C#N)c2ccccc2)cc1	.	.	.	-9.5	.
CSc1nc2ccc3nc(NC(=O)c4ccc(C)cc4)sc3c2s1	-4.3	1	14.0	19.1	7.7
C#CCn1c2ccccc2c(=O)n1CCOc1ccccc1OC	.	.	.	4.6	.
O=Nc1ccc(NOC(=O)c2ccc(Br)cc2)cc1	86.8*	0.1	.	.	28.0
Cc1ccc(F)c(S(=O)(=O)NC(=O)C2(C)CCN2C(=O)CC(c2ccccc2)c2ccccc2)c1 (stereo not drawn)	.	.	.	-4.0	.
O=C(O)c1cccc(N/N=C/c2ccc(OC(F)(F)F)cc2)c1	.	.	10.8	21.1	.
Nc1nc2c(ncn2[C@@H]2O[C@H](CNC(=O)[C@H](N)Cc3ccccc3)[C@@H](O)[C@H]2O)c(=O)[nH]1	.	.	.	1.7	.
CN1C(=O)S/C(=C/c2cccnc2)C1=O	-5.9	1.1	0.3	-9.2	1.2
COc1ccc(C(=O)Nc2cccc(C)c2)cc1	77.2*	0.2	56.3*	47.8	37.2
CCOCc1nc(N)nc(N)c1-c1cccc(Cl)c1	.	.	.	56.4*	.
O=C(c1ccc(Cl)cc1)c1cnc(Nc2ccccc2Cl)s1	58.3*	0.4	-5.5	18.7	36.9
Cc1cc2c(cc1C)-n1nnnc1C(N1CCN(c3ccccc3F)CC1)C(=O)N2 (stereo not drawn)	.	.	.	-8.4	.
COC(=O)C1C(=O)c2c([nH]c(C(=O)OCC3CCCO3)c2C)CC1C (stereo not drawn)	53.5*	0.5	3.4	42.1	28.7
COc1ccc(Cl)cc1-c1cc(C(=O)NCc2ccccc2)[nH]n1	.	.	.	4.2	.
CCOC(=O)C1(C)CCCN1C(=O)c1ccc(OC)c(OC)c1 (stereo not drawn)	.	.	.	-6.9	.
CCC1=NN(C(=O)c2cccc(Br)c2)C(O)(c2ccc(Br)cc2)C1 (stereo not drawn)	5.0	0.9	-8.3	49.4*	-8.7
C/C(=N\NC(=O)c1cccc(N/N=C(\C)c2cc(O)ccc2O)c1)c1cc(O)ccc1O	18.3	0.8	-7.2	55.4*	20.4
CN1C2C=CC(=O)C1C1C(=O)N(c3ccccc3)C(=O)C12 (stereo not drawn)	.	.	.	-8.5	.
CN=c1scc(-c2cccs2)n1/N=C/c1ccc(O)c(O)c1O	97.9*	0	60.3*	90.8*	38.3
COC(=O)c1cc(C)nc2c1C(=O)C(=O)C=C2N1CCOCC1	.	.	8.7	92.1*	.
CCc1cc2c(CN3CCN(C)CC3)cc(=O)oc2cc1O	-4.1	1	-0.6	-18.8	7.6
CC(C)C[C@H]1COc2cccc(N3CCSCC3)c2S(=O)(=O)N1	.	.	.	-6.1	.
Clc1ccc(-n2cnc3c(Cl)ncnc32)cc1Cl	.	.	.	73.7*	.
CC(C)(C)c1ccc(C(=O)Nc2cccc(C(=O)N3CCOCC3)c2)cc1	.	.	6.5	63.0*	.
O=C(NC(=S)Nc1ccc(Cl)cn1)c1cccs1	67.8*	0.3	5.0	71.8*	27.9
CC(=O)NC(c1ccc(C)cc1)c1cc([N+](=O)[O-])c2cccnc2c1O (stereo not drawn)	-7.6	1.1	-8.1	40.5	0.1
Cc1ccnc(NC(=O)CNC(=O)c2cccs2)c1	.	.	4.3	16.9	.
COCCNC(=O)C1CCCN(C(=O)Cc2ccc(F)cc2)CC1 (stereo not drawn)	.	.	.	-8.4	.
COc1ccc(-n2nc3cc(C)c(NC(=O)C(C)C)cc3n2)cc1	19.4	0.8	-2.1	.	45.0
C[C@@H]1COc2cccc(N3CCC[C@H]3CO)c2S(=O)(=O)N1	.	.	.	12.7	.
